In ChEMBL document CHEMBL1136006, “New PET imaging agent for the serotonin transporter: [(18)F]ACF (2-[(2-amino-4-chloro-5-fluorophenyl)thio]-N,N-dimethyl-benzenmethanamine)” (J Med Chem, 2002):
Activity calls are given as the source filed them. The calls are words filed in the database; no cut-off is given here.

How the values were obtained:
[1] = target: T1, Sodium-dependent serotonin transporter (Rattus norvegicus, UniProt P31652); experiment: In vitro binding affinity in LLC-PK1 cells by SERT binding assay by using [125I]IDAM as a radioligand; assay type: cell-based
T1 sequence (P31652 whole entry): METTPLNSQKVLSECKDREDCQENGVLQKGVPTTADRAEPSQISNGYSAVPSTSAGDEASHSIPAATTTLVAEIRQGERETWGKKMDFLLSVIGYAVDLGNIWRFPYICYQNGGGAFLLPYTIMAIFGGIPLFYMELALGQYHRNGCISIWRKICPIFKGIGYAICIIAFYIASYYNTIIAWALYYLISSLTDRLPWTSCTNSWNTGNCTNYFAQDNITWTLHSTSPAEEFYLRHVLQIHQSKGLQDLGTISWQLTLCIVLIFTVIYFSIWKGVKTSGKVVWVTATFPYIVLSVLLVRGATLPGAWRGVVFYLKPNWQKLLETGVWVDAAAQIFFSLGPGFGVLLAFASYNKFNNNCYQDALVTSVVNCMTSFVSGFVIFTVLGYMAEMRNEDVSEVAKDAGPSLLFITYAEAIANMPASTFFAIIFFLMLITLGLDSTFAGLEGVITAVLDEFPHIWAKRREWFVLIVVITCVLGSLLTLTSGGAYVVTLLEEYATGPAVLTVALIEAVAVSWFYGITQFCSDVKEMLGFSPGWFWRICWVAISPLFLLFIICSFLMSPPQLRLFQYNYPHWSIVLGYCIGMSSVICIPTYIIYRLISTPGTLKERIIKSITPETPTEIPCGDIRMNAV
How it was run: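 LLC-PK1 membrane homogenates overexpressing SERT. Incubated with 0.4 nM [125I]IDAM and 8–10 competitor concentrations (10^-10 to 10^-5 M) in 50 mM Tris-HCl pH 7.4, 120 mM NaCl, 0.1% BSA for 1 h at room temperature. Nonspecific binding defined with 1 μM IDAM. Filter-bound activity gamma-counted, nonlinear regression. Mean ± SEM, three determinations in duplicate.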

[2] = target: Sodium-dependent dopamine transporter (Rattus norvegicus, UniProt P23977); experiment: In vitro binding affinity in LLC-PK1 cells by Dopamine transporter binding assay by using [125I]IPT as a radioligand; assay type: cell-based
Sodium-dependent dopamine transporter, sequence (P23977 whole entry): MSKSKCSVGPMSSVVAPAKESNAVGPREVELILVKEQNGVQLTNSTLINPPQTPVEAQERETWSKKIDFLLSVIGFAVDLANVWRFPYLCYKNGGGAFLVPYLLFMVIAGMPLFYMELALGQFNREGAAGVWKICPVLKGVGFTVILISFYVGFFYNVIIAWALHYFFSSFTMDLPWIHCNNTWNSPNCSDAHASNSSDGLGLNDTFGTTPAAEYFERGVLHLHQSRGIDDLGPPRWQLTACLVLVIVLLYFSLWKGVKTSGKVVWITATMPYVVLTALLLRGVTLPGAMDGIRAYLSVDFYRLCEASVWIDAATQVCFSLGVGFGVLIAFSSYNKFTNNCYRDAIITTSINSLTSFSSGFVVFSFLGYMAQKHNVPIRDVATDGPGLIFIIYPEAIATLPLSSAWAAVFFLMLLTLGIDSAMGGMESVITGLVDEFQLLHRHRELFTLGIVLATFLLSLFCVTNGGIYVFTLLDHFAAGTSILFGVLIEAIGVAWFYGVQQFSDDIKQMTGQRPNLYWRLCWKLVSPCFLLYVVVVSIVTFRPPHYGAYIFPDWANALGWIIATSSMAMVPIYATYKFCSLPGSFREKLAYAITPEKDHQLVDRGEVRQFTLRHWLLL
How it was run: (§1)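 LLC-PK1 cell membrane homogenates overexpressing DAT or NET. Incubated with 0.4 nM [125I]IPT and 8–10 competitor concentrations (10^-10 to 10^-5 M) in 50 mM Tris-HCl pH 7.4, 120 mM NaCl, 0.1% BSA for 1 h at room temperature. Nonspecific binding defined with 10 μM CFT. Filtered, gamma-counted, nonlinear regression. Mean ± SEM of three determinations in duplicate.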

[3] = target: T2, Sodium-dependent noradrenaline transporter (Homo sapiens, UniProt P23975); experiment: In vitro binding affinity in LLC-PK1 cells by Norepinephrine transporter binding assay by using [125I]-IPT as a radioligand; assay type: cell-based; how it was run: as §1
T2 sequence (P23975 whole entry, looked up): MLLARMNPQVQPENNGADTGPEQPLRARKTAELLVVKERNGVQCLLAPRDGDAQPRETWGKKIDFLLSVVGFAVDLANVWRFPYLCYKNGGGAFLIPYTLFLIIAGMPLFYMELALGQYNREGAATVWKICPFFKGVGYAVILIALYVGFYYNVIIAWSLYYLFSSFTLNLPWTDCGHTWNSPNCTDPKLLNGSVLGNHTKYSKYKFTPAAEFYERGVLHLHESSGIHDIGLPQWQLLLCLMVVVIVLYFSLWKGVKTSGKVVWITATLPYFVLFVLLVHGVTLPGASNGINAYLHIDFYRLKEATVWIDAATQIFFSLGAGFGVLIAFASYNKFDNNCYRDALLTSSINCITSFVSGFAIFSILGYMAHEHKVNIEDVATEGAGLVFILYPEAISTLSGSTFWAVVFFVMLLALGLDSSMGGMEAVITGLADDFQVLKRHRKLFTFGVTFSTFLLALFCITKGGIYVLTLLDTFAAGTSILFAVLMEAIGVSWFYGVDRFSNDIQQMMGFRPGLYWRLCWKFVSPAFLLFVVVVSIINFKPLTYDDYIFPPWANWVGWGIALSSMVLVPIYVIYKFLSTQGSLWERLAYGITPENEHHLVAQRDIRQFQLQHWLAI

[4] = target: Sodium-dependent dopamine transporter (Rattus norvegicus) (UniProt P23977); experiment: Selectivity for Dopamine transporter; No inhibition
Sodium-dependent dopamine transporter (Rattus norvegicus), sequence (P23977 whole entry): as the sequence (P23977 whole entry) above

[5] = target: T1, Sodium-dependent serotonin transporter; experiment: Inhibition of 5-HT reuptake (SERT) in rat brain synaptosomes.; assay type: subcellular
[6] = target: T2, Sodium-dependent noradrenaline transporter; experiment: Selectivity for norepinephrine transporter

SMILES	Ki [1] [nM]	Ki [2] [nM]	Ki [3] [nM]	also measured
Cc1ccc(Sc2ccccc2CN(C)C)c(N)c1	1.1	–	–	–
CN(C)Cc1ccccc1Sc1ccc(CF)cc1N	1.1	–	–	–
COc1ccc(Sc2ccccc2CN(C)C)c(N)c1	1.1	–	–	–
CN(C)C(=O)c1ccccc1Sc1cc(N)c(Cl)cc1[N+](=O)[O-]	2.39	3050	15000	–
CN(C)Cc1ccccc1Sc1ccc(Cl)cc1CO	–	–	–	NI [4]: inactive; Ki [5]: 2.1 nM; Ki [6]: 55 nM
CN(C)Cc1ccccc1Sc1cc(F)c(Cl)cc1[N+](=O)[O-]	4.16	31900	2810	–
CN(C)Cc1ccccc1Sc1ccc(I)cc1N	–	699	699	–
